# Laboratory results: ChEMBL document CHEMBL4330145, “Discovery of the Cyclic Lipopeptide Gacamide A by Genome Mining and Repair of the Defective GacA Regulator in Pseudomonas fluorescens Pf0-1” (2019)
# Active and inactive are the calls of the source. The calls are words filed in the database; no cut-off is given here.
# Key:
# Staphylococcus aureus [1] = assay: Antibacterial activity against methicillin sensitive Staphylococcus aureus isolate 5185 after 24 hrs by agar diffusion assay; assay type: functional, organism-based
# Outline: (§1)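 Plates of Columbia agar with 5% sheep blood were overlaid with 3 mL tryptic soy soft agar seeded with a TSB suspension of the test strain. Compound was diluted in DMSO to 1 mg/mL, and 3 μL was spotted on the agar surface. The inhibition-zone diameter was measured after 24 h at 37 °C. Clinical isolates were kept on Mueller−Hinton or blood agar.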
# Staphylococcus aureus [2] = assay: Antibacterial activity against methicillin sensitive Staphylococcus aureus isolate I-11574 after 24 hrs by agar diffusion assay; assay type: functional, organism-based; outline: as §1
# Staphylococcus aureus [3] = assay: Antibacterial activity against methicillin-resistant Staphylococcus aureus isolate LT-1334 after 24 hrs by agar diffusion assay; assay type: functional, organism-based
# Outline: (§2)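 Agar diffusion: 5% sheep blood Columbia agar plates overlaid with 3 mL tryptic soy soft agar seeded with a TSB suspension of the clinical isolate. Compound diluted in DMSO to 1 mg/mL, and 3 μL spotted on the agar surface. Inhibition zone diameter measured after 24 h at 37 °C. Strains were maintained on Mueller−Hinton or blood agar.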
# Staphylococcus aureus [4] = assay: Antibacterial activity against methicillin-resistant Staphylococcus aureus isolate LT-1338 after 24 hrs by agar diffusion assay; assay type: functional, organism-based; outline: as §2
# [5] = test system: Staphylococcus epidermidis; assay: Antibacterial activity against methicillin-resistant Staphylococcus epidermidis isolate LT-1324 after 24 hrs by agar diffusion assay; assay type: functional, organism-based; outline: as §2
# Candida albicans [6] = assay: Antifungal activity against Candida albicans isolate I-11301 after 24 hrs by agar diffusion assay; assay type: functional, organism-based
# Candida albicans [7] = assay: Antifungal activity against Candida albicans isolate I-11134 after 24 hrs by agar diffusion assay; assay type: functional, organism-based
# Citrobacter freundii = assay: Antibacterial activity against Citrobacter freundii isolate I-11090 after 24 hrs by agar diffusion assay; assay type: functional, organism-based; outline: as §1
# [8] = test system: Klebsiella pneumoniae subsp. ozaenae; assay: Antibacterial activity against Klebsiella pneumoniae subsp. ozaenae isolate I-10910 after 24 hrs by agar diffusion assay; assay type: functional, organism-based; outline: as §1
# Enterococcus faecium [9] = assay: Antibacterial activity against Enterococcus faecium isolate I-11305b after 24 hrs by agar diffusion assay; assay type: functional, organism-based; outline: as §1
# Enterococcus faecium [10] = assay: Antibacterial activity against Enterococcus faecium isolate I-11054 after 24 hrs by agar diffusion assay; assay type: functional, organism-based; outline: as §1
# Escherichia coli [11] = assay: Antibacterial activity against Escherichia coli isolate I-11276b after 24 hrs by agar diffusion assay; assay type: functional, organism-based; outline: as §1
# Escherichia coli [12] = assay: Antibacterial activity against Escherichia coli isolate O-19592 after 24 hrs by agar diffusion assay; assay type: functional, organism-based; outline: as §1
# [13] = test system: Stenotrophomonas maltophilia; assay: Antibacterial activity against Stenotrophomonas maltophilia isolate O-16451 after 24 hrs by agar diffusion assay; assay type: functional, organism-based; outline: as §1
# [14] = test system: Stenotrophomonas maltophilia; assay: Antibacterial activity against Stenotrophomonas maltophilia isolate I-10717 after 24 hrs by agar diffusion assay; assay type: functional, organism-based; outline: as §1
# Pseudomonas aeruginosa = assay: Antibacterial activity against Pseudomonas aeruginosa isolate I-10968 after 24 hrs by agar diffusion assay; assay type: functional, organism-based; outline: as §1
# Staphylococcus simulans = assay: Antibacterial activity against Staphylococcus simulans isolate 22 after 24 hrs by agar diffusion assay; assay type: functional, organism-based; outline: as §1
# Micrococcus luteus = assay: Antibacterial activity against Micrococcus luteus ATCC 4698 after 24 hrs by agar diffusion assay; assay type: functional, organism-based; conditions: NCTC 2665
# [15] = test system: Mycolicibacterium smegmatis; assay: Antibacterial activity against Mycobacterium smegmatis after 24 hrs by agar diffusion assay; assay type: functional, organism-based
# Bacillus subtilis = assay: Antibacterial activity against Bacillus subtilis 168 after 24 hrs by agar diffusion assay; assay type: functional, organism-based; conditions: subsp. subtilis str. 168
# Listeria welshimeri = assay: Antibacterial activity against Listeria welshimeri DSM 20650 after 24 hrs by agar diffusion assay; assay type: functional
# Corynebacterium xerosis = assay: Antibacterial activity against Corynebacterium xerosis after 24 hrs by agar diffusion assay; assay type: functional, organism-based
# Staphylococcus aureus [16] = assay: Antibacterial activity against Staphylococcus aureus after 24 hrs by agar diffusion assay; assay type: functional, organism-based
# Staphylococcus aureus [17] = assay: Antibacterial activity against Staphylococcus aureus isolate 133 after 24 hrs by agar diffusion assay; assay type: functional, organism-based; outline: as §1
# [18] = test system: Agrobacterium tumefaciens; assay: Antibacterial activity against Agrobacterium tumefaciens B6 after 24 hrs by agar diffusion assay; assay type: functional, organism-based
# [19] = test system: Agrobacterium tumefaciens; assay: Antibacterial activity against Agrobacterium tumefaciens C58 after 24 hrs by agar diffusion assay; assay type: functional, organism-based
# Erwinia amylovora = assay: Antibacterial activity against Erwinia amylovora Ea153 after 24 hrs by agar diffusion assay; assay type: functional, organism-based
# [20] = test system: Pseudomonas syringae pv. tomato str. DC3000; assay: Antibacterial activity against Pseudomonas syringae DC3000 after 24 hrs by agar diffusion assay; assay type: functional
# Pseudomonas fluorescens = assay: Antibacterial activity against Pseudomonas fluorescence A506 after 24 hrs by agar diffusion assay; assay type: functional, organism-based
# Priestia megaterium = assay: Antibacterial activity against Bacillus megaterium Km after 24 hrs by agar diffusion assay; assay type: functional, organism-based
# Rhodococcus fascians = assay: Antibacterial activity against Rhodococcus fascians A44A after 24 hrs by agar diffusion assay; assay type: functional, organism-based; conditions: Rhodococcoides fascians
# [21] = test system: Arthrobacter crystallopoietes; assay: Antibacterial activity against Arthrobacter crystallopoietes DSM 20117 after 24 hrs by microtiter plate broth dilution assay; conditions: Crystallibacter crystallopoietes, DSM 20117, 24 h
smiles,measurement,setting,value
CCCCCCC[C@@H](O)CC(=O)N[C@H](CC(C)C)C(=O)N[C@H](CC(=O)O)C(=O)N[C@H](CCC(N)=O)C(=O)N[C@H](C(=O)N[C@H](CC(C)C)C(=O)N[C@H](CCC(N)=O)C(=O)N[C@@H]1COC(=O)[C@H]([C@@H](C)CC)NC(=O)[C@@H](CO)NC(=O)[C@H](CC(C)C)NC(=O)[C@H](CC(C)C)NC1=O)[C@H](C)CC,Activity,Staphylococcus aureus [1],inactive
same,Activity,Staphylococcus aureus [2],inactive
same,Activity,Staphylococcus aureus [3],inactive
same,Activity,Staphylococcus aureus [4],inactive
same,Activity,[5],inactive
same,Activity,Candida albicans [6],inactive
same,Activity,Candida albicans [7],inactive
same,Activity,Citrobacter freundii,inactive
same,Activity,[8],inactive
same,Activity,Enterococcus faecium [9],inactive
same,Activity,Enterococcus faecium [10],inactive
same,Activity,Escherichia coli [11],inactive
same,Activity,Escherichia coli [12],inactive
same,Activity,[13],inactive
same,Activity,[14],inactive
same,Activity,Pseudomonas aeruginosa,inactive
same,Activity,Staphylococcus simulans,inactive
same,Activity,Micrococcus luteus,inactive
same,Activity,[15],inactive
same,Activity,Bacillus subtilis,inactive
same,Activity,Listeria welshimeri,inactive
same,Activity,Corynebacterium xerosis,inactive
same,Activity,Staphylococcus aureus [16],inactive
same,Activity,Staphylococcus aureus [17],inactive
same,Activity,[18],inactive
same,Activity,[19],inactive
same,Activity,Erwinia amylovora,inactive
same,Activity,[20],inactive
same,Activity,Pseudomonas fluorescens,inactive
same,Activity,Priestia megaterium,inactive
same,Activity,Rhodococcus fascians,inactive
same,MIC,[21],32 µg/mL
